The text below walks through data of ChEMBL document CHEMBL5715946 (Chem Biol, 2010).

For test [1], the system named is Antioxidant response element. The test can be described thus: Induction of ARE activity in serum-deprived neonatal Wistar rat cardiomyocytes assessed as increase in GST Ya mRNA level up to 3 uM measured after 24 hrs by RT-qPCR analysis. It counts as cell-based. As to conditions: Cardiomyocyte. The method, boiled down:
(§1)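 Neonatal rat cardiomyocytes exposed to samples or vehicle in M-199 with 1% penicillin-streptomycin, no serum, for 24 hr. GST Ya and HO-1 mRNA measured by real-time qPCR (mean ± SD, n = 3); protein by western blot with β-actin as control.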

Test [2] has as its system Antioxidant response element. The test can be described thus: Induction of ARE activity in serum-deprived neonatal Wistar rat cardiomyocytes assessed as increase in HO-1 expression up to 400 nM measured after 24 hrs by Western blot analysis. It counts as cell-based. As to conditions: Cardiomyocyte. Summed up: as §1
The target in test [3] is T1, Macrophage migration inhibitory factor (Homo sapiens) (UniProt P14174).
T1 sequence (whole entry): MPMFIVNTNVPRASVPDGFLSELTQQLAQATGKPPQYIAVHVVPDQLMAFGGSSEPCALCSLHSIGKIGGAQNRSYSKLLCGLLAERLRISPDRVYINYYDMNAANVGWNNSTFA
The test is described as follows: Binding affinity to BTZO-12 sensor chip immobilized recombinant human C-terminal His-tagged MIF expressed in Escherichia coli BL21 (DE3) by SPR analysis. Summed up: (§2)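 Sensor chip carrying immobilized BTZO-12; MIF (wild type or point mutants) passed over it and specific binding monitored by surface plasmon resonance.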

Test [4] in a line: Upregulation of thioredoxin reductase gene expression in serum-deprived neonatal Wistar rat cardiomyocyte at 0.37 uM incubated for 21 hrs by microarray analysis relative to control. It is filed as functional, Cardiac muscle cell. The method, boiled down: (§3)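 Primary neonatal rat cardiomyocytes, isolated by proteinase digestion with preplating to deplete nonmyocytes, cultured in serum-free medium with or without 0.37 μM compound for 21 hr. Total RNA was recovered and global expression profiled on an Affymetrix GeneChip rat genome U34A array (about 7000 known genes). Change is relative to untreated cells.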

For test [5], the system named is Cardiac muscle cell. The test can be described thus: Cytoprotective activity against serum deprivation-induced neonatal Wistar rat cardiomyocyte death assessed as suppression of internucleosomal cleavage of genomic DNA at 0.37 uM measured after 3 days by agarose gel electrophoresis. It is filed as functional, cell-based. Conditions: time 3.0 day. Summed up:
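Neonatal rat cardiomyocytes held with or without 0.37 μM compound in serum-free medium for 3 days. Genomic DNA then isolated and internucleosomal laddering examined by agarose gel electrophoresis.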

Test [6] is described as follows: Upregulation of glutathione reductase gene expression in serum-deprived neonatal Wistar rat cardiomyocyte at 0.37 uM incubated for 21 hrs by microarray analysis relative to control. It is filed as functional, Cardiac muscle cell. The method, boiled down: as §3
Test [7] in a line: Upregulation of glutathione S-transferase Ya subunit gene expression in serum-deprived neonatal Wistar rat cardiomyocyte at 0.37 uM incubated for 21 hrs by microarray analysis relative to control. It is filed as functional, Cardiac muscle cell. The method, boiled down:
as §3

In test [8] the target is Macrophage migration inhibitory factor (Rattus norvegicus) (UniProt P30904). The test is described as follows: Induction of MIF-stimulated ARE activity in rat H9c2 cells assessed as increase in GST Ya expression at 3 uM incubated for 24 hrs by RT-qPCR analysis. It counts as cell-based.
Target sequence in this assay (P30904 2-115 limits assumed): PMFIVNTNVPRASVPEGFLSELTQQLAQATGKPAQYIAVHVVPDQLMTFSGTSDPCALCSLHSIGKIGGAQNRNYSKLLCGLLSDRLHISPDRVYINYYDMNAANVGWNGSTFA
The species entered for another test is Homo sapiens. The test can be described thus: Binding affinity to BTZO-12 sensor chip immobilized recombinant human N-terminal His-tagged MIF C59S mutant expressed in Escherichia coli BL21 (DE3) by SPR analysis. Summed up: as §2
The species entered for the next test is Rattus norvegicus. The test can be described thus: Binding affinity to rat 6His-tagged VILIP3 expressed in Escherichia coli BL21 (DE3) at 400 nM incubated for 6 hrs using labelled compound by scintillation proximity assay. Summed up:
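Scintillation proximity assay: 6His-tagged protein (hMIF, rat GST Ya or rat VILIP3) captured on copper His-tag SPA beads with [3H]-BTZO-1; emitted light counted on a microplate scintillation counter. Mean of n = 2.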

A short description of test [9]: Upregulation of 3-methylcholanthrene-inducible truncated UDP-glucuronosyl transferase gene expression in serum-deprived neonatal Wistar rat cardiomyocyte at 0.37 uM incubated for 21 hrs by microarray analysis relative to control. It counts as functional, Cardiac muscle cell. The method, boiled down:
(§4)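 Primary neonatal rat cardiomyocytes cultured with or without 0.37 μM compound in serum-free medium for 21 hr. Total RNA profiled on the rat genome U34A GeneChip array (about 7000 known genes).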

Test [10] is described as follows: Upregulation of Fischer 344 GST Yc subunit gene expression in serum-deprived neonatal Wistar rat cardiomyocyte at 0.37 uM incubated for 21 hrs by microarray analysis relative to control. It is filed as functional, Cardiac muscle cell. Summed up:
as §4

Test [11] relates to Antioxidant response element. The test can be described thus: Induction of ARE activity in serum-deprived neonatal Wistar rat cardiomyocytes assessed as increase in HO-1 mRNA level up to 3 uM measured after 24 hrs by RT-qPCR analysis. As to conditions: Cardiomyocyte. It is filed as cell-based. Summed up: as §1
In test [12] the target is Macrophage migration inhibitory factor (Rattus norvegicus) (UniProt P30904). The test is described as follows: Inhibition of recombinant rat MIF expressed in Escherichia coli BL21 (DE3) assessed as reduction in tautomerase activity at 3.75 to 30 uM using L-dopachrome carboxy-methyl ester as substrate by spectrophotometry. As to conditions: dose 3.75-30 µM. The method, boiled down:
(§5)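 Purified recombinant rat MIF tautomerase assayed with purified L-dopachrome carboxy-methyl ester as substrate in pH 6.0 buffer; rate taken over the initial 30 s. Mean ± SD, n = 4.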
Target sequence in this assay (P30904 2-115 limits assumed): as above

Test [13] is described as follows: Upregulation of glutathione S-transferase Y(b) subunit gene expression in serum-deprived neonatal Wistar rat cardiomyocyte at 0.37 uM incubated for 21 hrs by microarray analysis relative to control. It is filed as functional, Cardiac muscle cell. Summed up:
as §3

The target in test [14] is Macrophage migration inhibitory factor (Rattus norvegicus, UniProt P30904). The test is described as follows: Inhibition of recombinant rat MIF expressed in Escherichia coli BL21 (DE3) assessed as reduction in tautomerase activity using L-dopachrome carboxy-methyl ester as substrate by spectrophotometry. Summed up:
as §5

Test [15] is described as follows: Upregulation of catalase gene expression in serum-deprived neonatal Wistar rat cardiomyocyte at 0.37 uM incubated for 21 hrs by microarray analysis relative to control. It counts as functional, Cardiac muscle cell. Summed up: as §3
Test [16] concerns Cardiac muscle cell. The test is described as follows: Potency index, ratio of trolox MEC1.5 to test compound MEC1.5 for cytoprotective activity against serum deprivation-induced neonatal Wistar rat cardiomyocyte death. It counts as functional.
Test [17] deals with T1, Macrophage migration inhibitory factor (Homo sapiens). The test is described as follows: Binding affinity to BTZO-12 sensor chip immobilized recombinant human N-terminal His-tagged MIF expressed in Escherichia coli BL21 (DE3) by SPR analysis. Summed up: as §2
A short description of test [18]: Upregulation of UDP glucuronosyltransferase, exon 1 gene expression in serum-deprived neonatal Wistar rat cardiomyocyte at 0.37 uM incubated for 21 hrs by microarray analysis relative to control. It counts as functional, Cardiac muscle cell. The method, boiled down:
as §4

Test [19] concerns Antioxidant response element. The test is described as follows: Induction of ARE-mediated HO-1 mRNA expression in MIF siRNA transfected rat H9c2 cells at 3 uM measured after 24 hrs in presence of rat MIF by RT-qPCR analysis. It counts as cell-based. The method, boiled down:
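H9c2 cells transfected with MIF siRNA or control siRNA (100 nM, Oligofectamine), then treated with 3 μM compound with or without 0.8 μM rMIF for 24 hr. GST Ya and HO-1 mRNA by real-time qPCR; mean ± SD, n = 3. MIF effect on drug efficacy tested by Aspin-Welch test.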

Test [20] concerns the target Macrophage migration inhibitory factor (Rattus norvegicus) (UniProt P30904). The test is described as follows: Binding affinity to BTZO-12 sensor chip immobilized recombinant rat MIF expressed in Escherichia coli BL21 (DE3) at pH 6 by SPR analysis. The method, boiled down: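 SPR on a BTZO-12-type sensor chip with purified recombinant rat MIF, binding compared at pH 6.0 and pH 7.3.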
Target sequence in this assay (P30904 2-115 limits assumed): as above

For test [21] the target is unchanged. The test can be described thus: Inhibition of [3H]-BTZO-1 binding to recombinant rat C-terminal His-tagged MIF expressed in Escherichia coli BL21 (DE3) measured after 3 hrs by SPA.
Target sequence in this assay (P30904 whole entry, looked up): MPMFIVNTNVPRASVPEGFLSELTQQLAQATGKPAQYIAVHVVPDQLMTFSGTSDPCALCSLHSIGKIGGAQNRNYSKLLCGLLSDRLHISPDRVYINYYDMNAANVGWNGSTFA
Another test relates to H9c2. The test can be described thus: Effect on protein oxidation in rat H9c2 cells at 10 uM incubated for 24 hrs under serum-free medium by Western blot analysis. It counts as functional, cell-based.

Active and inactive are the calls of the source. The rule behind the calls is not given here.

Sequence of Macrophage migration inhibitory factor (P30904 2-115 limits assumed): as the sequence (P30904 2-115 limits assumed) above

With `O=c1nc(-c2ccccn2)sc2ccccc12` [BTZO-1], the outcome (in test [1]; in [2]; in [3]; in the test on Cardiac muscle cell [5]; in test [8]; in the test filed under Homo sapiens) was Active. Also, the outcome in [11], in test [17], in test [19] and in test [20] was Active. Further, the “fold change (FC)” value in test [4] was 2.8; in test [6] it was 4.4; in [7], 12; in [9], 2.2; in test [10], 2.3; in test [13], 2.5. In addition, the “fold change (FC)” value is 2.3 in test [15] and 5 in [18]. Also, the result in the test filed under Rattus norvegicus and in the test with H9c2 was inactive. Also, the inhibition entry in test [12] is “Active”. For the same molecule, the figures for the IC50 in test [14] and in test [21] were more than 30000 nM and 71 nM, respectively. Besides, the Ratio with Cardiac muscle cell [16] is 10000.
